Assay outcomes as filed in PubChem BioAssay.
A selection: hits, their analogues and other compounds. The true share with any hit is near 4.7%.
ADAM17 inh: ADAM17 inhibition, QFRET primary screen. recombinant ADAM17, EDANS/DABCYL FRET peptide cleavage. P78536. inhibition, % at 6.95 µM. actives 0.83% (n = 370,000);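 active = inhibition above the mean of compounds lying between control limits plus 3 SD, set per campaign, cut at about 8.5% in these data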;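 also: 0% = DMSO-only wells as the low control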
MPTP inh: blocks calcium-induced mitochondrial swelling; isolated mouse mitochondria, Ca2+ swelling absorbance, 30 min; inhibition, % at 10 µM; actives 1.4% (n = 360,000); AID 602449;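 active = inhibition of 50% or more, scaled per plate between neutral and stimulator controls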;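 also: 0% = DMSO wells given calcium and 100% = 1 mM EGTA wells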
GRIN3A LBD mod: modulates the human NR3A ligand-binding domain; AID 1259313; actives 2.5% (n = 340,000); NR3A LBD differential scanning fluorimetry, Tm shift; 0% = protein alone, 100% = glycine-bound protein; Tm shift relative to glycine control, % at 25 µM;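 active = melting temperature shift of at least 10% of the positive control shift, at one fixed dose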
ADAM10 inh: inhibitors of human ADAM10; O14672; recombinant ADAM10, EDANS/DABCYL FRET peptide cleavage, 3 h; inhibition, % at 7 µM; actives 0.62% (n = 370,000); AID 720582;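 active = inhibition above a per-campaign cutoff equal to the mean of compounds falling between control-based bounds plus 3 SD, cut at about 20% in these data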;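 also: 0% = DMSO wells while the 100% control is not disclosed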
Target sequence (O14672 214-748 limits assumed): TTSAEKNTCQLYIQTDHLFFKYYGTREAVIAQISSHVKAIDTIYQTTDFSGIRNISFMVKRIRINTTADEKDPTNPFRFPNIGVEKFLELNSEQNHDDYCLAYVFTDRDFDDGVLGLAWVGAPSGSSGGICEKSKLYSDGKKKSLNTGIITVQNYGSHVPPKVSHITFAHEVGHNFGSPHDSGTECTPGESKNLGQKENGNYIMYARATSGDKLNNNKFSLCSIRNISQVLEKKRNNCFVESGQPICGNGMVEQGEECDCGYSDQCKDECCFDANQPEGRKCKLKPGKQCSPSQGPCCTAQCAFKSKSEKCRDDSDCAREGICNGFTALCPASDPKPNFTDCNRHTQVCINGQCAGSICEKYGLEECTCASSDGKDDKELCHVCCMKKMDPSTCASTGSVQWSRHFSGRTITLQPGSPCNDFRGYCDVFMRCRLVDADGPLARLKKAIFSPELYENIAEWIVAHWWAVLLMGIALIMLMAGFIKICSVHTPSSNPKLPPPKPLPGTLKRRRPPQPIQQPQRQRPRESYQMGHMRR
MT1-MMP act inh: MT1-MMP (human) activation inhibition | P50281 | HT1080 RFP-PRO-GFP cells, GFP/RFP ratio fluorescence, overnight; percent of plate control window, DMSO zero | GFP/RFP ratio change, % at 20 µM | actives 0.061% (n = 360,000) | AID 651647;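 active = GFP/RFP ratio change of at least 30% with cell ATP level not reduced by more than half and red fluorescence within 50% of control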
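Read-out: GFP/RFP fluorescence ratio; Test system: RFP-PRO-GFP reporter HT1080 cells; Compound dosing: single-point 20 µM compound, 1% DMSO; Times: overnight compound exposure at 37 °C.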
SKN-1 block: inhibitors of C. elegans SKN-1; C. elegans VP596 Pgst-4::GFP/RFP ratio, acrylamide-induced, 24 h; inhibition, % at 21.8 µM; actives 0.49% (n = 360,000); AID 624304;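 active = interference check ratio from 0.5 to 1.5 plus GFP to RFP signal ratio inhibition reaching or exceeding a fixed threshold, cut at about 30% in these data, passing the limit was not always enough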
Rh123 counter: mitochondrial membrane potential, counter-screen | shares compounds with MPTP inh | isolated mitochondria, Rhodamine 123 fluorescence | inhibition, % at 10 µM | actives 78% (n = 5,000) | AID 624504; in the data active = inhibition above about 22%;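 also: 0% = DMSO vehicle and 100% = positive control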
MPTP swell DR: MPTP inhibition, dose response swelling confirmation | shares compounds with MPTP inh | isolated mitochondria swelling, absorbance | IC50, µM | actives 58% (n = 780); in the data active = IC50 below about 20 µM
MPTP cs DR: counter-screen for mitochondrial permeability transition pore inhibitors, dose response; shares compounds with MPTP inh; isolated mitochondria counterscreen, fluorescence read-out; IC50, µM; actives 49% (n = 780); AID 651564; in the data active = IC50 below about 80 µM
Numbers without * were called inactive.

Screening CCCCN(C)CCNC(=O)C(=O)c1c(C)[nH]c2ccccc12 returned ADAM17 inh -1, MPTP inh 1, GRIN3A LBD mod 1, ADAM10 inh -1, MT1-MMP act inh -2 and SKN-1 block 6.
`O=C(Nc1ccc(F)cc1)Nc1nnc(-c2ccncc2)s1` gave ADAM17 inh -1, MPTP inh 91*, GRIN3A LBD mod 2, ADAM10 inh 9, MT1-MMP act inh -6, SKN-1 block 4 and Rh123 counter 89*.
For O=C(Nc1cc(S(=O)(=O)N2CCCCC2)ccc1O)c1ccccc1NS(=O)(=O)c1ccc(F)c(F)c1 the results were ADAM17 inh -6, MPTP inh 91*, GRIN3A LBD mod 28*, ADAM10 inh -11, MT1-MMP act inh 3, SKN-1 block 5 and Rh123 counter 65*.
`CN(CC(N)=O)S(=O)(=O)c1ccc(F)cc1` gave ADAM17 inh 2, MPTP inh 0, GRIN3A LBD mod -1, ADAM10 inh 3, MT1-MMP act inh -1 and SKN-1 block -13.
For CCOC(=O)c1c(NC(=O)Cc2ccccc2)sc2c1CC(C)(C)NC2(C)C the results were ADAM17 inh -1, MPTP inh 71*, GRIN3A LBD mod -1, ADAM10 inh -2, MT1-MMP act inh -7, SKN-1 block -2, Rh123 counter -4, MPTP swell DR inactive and MPTP cs DR >80.
COc1ccccc1N1CCN(C2CC(=O)N(c3ccc(F)cc3)C2=O)CC1 (configuration not stated) was read as ADAM17 inh -3, MPTP inh 3, GRIN3A LBD mod -1, ADAM10 inh 0, MT1-MMP act inh 1 and SKN-1 block -15.
For Nc1nc2ccccc2cc1C(=O)NCc1ccc(Cl)cc1Cl the results were MPTP inh 67*, MT1-MMP act inh 1, SKN-1 block 13 and Rh123 counter 97*.
For CC(C)Nc1nc(Cl)nc(NCCOc2ccccc2)n1 the results were ADAM17 inh -1, MPTP inh 2, GRIN3A LBD mod -3, ADAM10 inh -1, MT1-MMP act inh -1 and SKN-1 block -1.
`O=C(COc1ccc(Cl)cc1)NNC(=O)c1ccncc1` gave ADAM17 inh -4, MPTP inh 0, GRIN3A LBD mod 0, ADAM10 inh -7, MT1-MMP act inh 6 and SKN-1 block -5.
Screening Nc1c2c(nc3sc4c(c13)CCCC4)CCCCCC2 returned ADAM17 inh -1, MPTP inh 86*, GRIN3A LBD mod -1, ADAM10 inh 11, MT1-MMP act inh 2, SKN-1 block 16 and Rh123 counter 103*.
Screening CCOC(=O)CNC(=O)Cn1cnc2ccc(S(=O)(=O)N3CCC(C)CC3)cc2c1=O returned ADAM17 inh -3, MPTP inh -3, GRIN3A LBD mod 9, ADAM10 inh 6, MT1-MMP act inh 5 and SKN-1 block -12.
Screening O=S1(=O)c2c(cccc2N2CCC[C@H]2CO)O[C@H]2CCN1C2 returned ADAM17 inh -2 and ADAM10 inh 0.
Cc1cccc(C(=O)NC(=S)NNC(=O)c2cccs2)c1 was read as ADAM17 inh 3, MPTP inh 54*, GRIN3A LBD mod -7, ADAM10 inh 6, MT1-MMP act inh 4, SKN-1 block 8 and Rh123 counter -12.
Screening O=C(Nc1cccc(NC(=O)c2cccs2)c1)c1ccc(F)cc1 returned ADAM17 inh 2, MPTP inh 0, GRIN3A LBD mod 0, ADAM10 inh 4, MT1-MMP act inh 0 and SKN-1 block -8.
For CCNC(=S)Nc1ccc(Cl)c([N+](=O)[O-])c1 the results were ADAM17 inh -3, MPTP inh 96*, GRIN3A LBD mod -1, ADAM10 inh 1, MT1-MMP act inh 4, SKN-1 block -8 and Rh123 counter 90*.
CC(/C=N/NC(=O)c1cccc(F)c1)=C\c1ccccc1 was read as ADAM17 inh -1, MPTP inh 0, GRIN3A LBD mod 5, ADAM10 inh 0, MT1-MMP act inh 0 and SKN-1 block -6.
For Cc1ccccc1OCC(=O)OCC(=O)Nc1ccc2c(c1)OCO2 the results were ADAM17 inh -2, MPTP inh -2, GRIN3A LBD mod 2, ADAM10 inh -10, MT1-MMP act inh -2 and SKN-1 block 0.
O=[N+]([O-])c1ccc(O)c(CSc2nnnn2-c2ccccc2)c1 was read as ADAM17 inh 0, MPTP inh 78*, GRIN3A LBD mod -3, ADAM10 inh -2, MT1-MMP act inh 3, SKN-1 block -19 and Rh123 counter 93*.
COC(=O)C1=C(C)NC(C)=C(C(=O)OC)C1c1ccc(-c2cccc(Cl)c2Cl)o1 was read as ADAM17 inh -1, MPTP inh 82*, GRIN3A LBD mod 10, ADAM10 inh -15, MT1-MMP act inh 0, SKN-1 block -5, Rh123 counter 2, MPTP swell DR >100 and MPTP cs DR >80.
COc1cccc(C(=O)Nc2ccc(Oc3nnc(-c4ccccc4)c4ccccc34)cc2)c1 was read as ADAM17 inh -1 and ADAM10 inh 0.
For O=C(Cn1nc(-c2ccc(Cl)cc2)ccc1=O)NCCN1CCOCC1 the results were ADAM17 inh 4, MPTP inh 0, GRIN3A LBD mod -2, ADAM10 inh -2, MT1-MMP act inh 2 and SKN-1 block -8.
O=C1NC(=S)S/C1=C\c1cc2ccccc2nc1N1CCCCC1 was read as ADAM17 inh 0, MPTP inh 73*, GRIN3A LBD mod -1, ADAM10 inh 5, MT1-MMP act inh -49, SKN-1 block 67 and Rh123 counter 67*.
Screening Cc1ccc(Cl)cc1-c1cc(C(=O)Nc2ccc(F)cc2)[nH]n1 returned ADAM17 inh 4, MPTP inh 64*, ADAM10 inh 6, MT1-MMP act inh 0, SKN-1 block 8 and Rh123 counter 96*.
